pIC50: −log10 of the molar value. Active and inactive are the calls of the source. The rule behind the calls is not given here.
system: dengue virus type 2; assay: Inhibition of DENV serotype 2 NS2B-NS3 protease expressed in Escherichia coli BL21 lambda (DE3) cells using Abz-Nle-Lys-Arg-Arg-Ser-3-(NO2)Tyr as substrate at 50 uM preincubated for 15 mins followed by substrate addition measured for 15 mins by FRET assay relative to control

Row | SMILES | inhibition
1 | CCC(CC)N1C(=O)S/C(=C\c2ccc(C(=O)N[C@@H](CCCNC(=N)N)C(=O)N[C@@H](CCCCN)C(=O)N[C@H](C(N)=O)c3ccccc3)cc2)C1=O | 99.3%
2 | CC(C)N1C(=O)S/C(=C\c2ccc(C(=O)N[C@@H](CCCNC(=N)N)C(=O)N[C@@H](CCCCN)C(=O)N[C@H](C(N)=O)c3ccccc3)cc2)C1=O | 99.1%
3 | N=C(N)NCCC[C@H](NC(=O)c1ccc(/C=C2\SC(=O)N(C3CCCCCC3)C2=O)cc1)C(=O)N[C@@H](CCCCN)C(=O)N[C@H](C(N)=O)c1ccccc1 | 100%
4 | CC(C)CCN1C(=O)S/C(=C\c2ccc(C(=O)N[C@@H](CCCNC(=N)N)C(=O)N[C@@H](CCCCN)C(=O)N[C@H](C(N)=O)c3ccccc3)cc2)C1=O | 100%
5 | N=C(N)NCCC[C@H](NC(=O)c1ccc(/C=C2\SC(=O)N(C3CCCCC3)C2=O)cc1)C(=O)N[C@@H](CCCCN)C(=O)N[C@H](C(N)=O)c1ccccc1 | 101%
6 | CCC(C)N1C(=O)S/C(=C\c2ccc(C(=O)N[C@@H](CCCNC(=N)N)C(=O)N[C@@H](CCCCN)C(=O)N[C@H](C(N)=O)c3ccccc3)cc2)C1=O (some centres not stated) | 102%
7 | CC(C)N1C(=O)S/C(=C\c2ccc(C(=O)O)cc2)C1=O | 16.3%
8 | N=C(N)NCCC[C@H](NC(=O)c1ccc(/C=C2\SC(=O)N(CC3CCCC3)C2=O)cc1)C(=O)N[C@@H](CCCCN)C(=O)N[C@H](C(N)=O)c1ccccc1 | 100%
9 | CCC(CC)CN1C(=O)S/C(=C\c2ccc(C(=O)N[C@@H](CCCNC(=N)N)C(=O)N[C@@H](CCCCN)C(=O)N[C@H](C(N)=O)c3ccccc3)cc2)C1=O | 100%
10 | N=C(N)NCCC[C@H](NC(=O)c1ccc(/C=C2\SC(=O)N(CCC3CCCCC3)C2=O)cc1)C(=O)N[C@@H](CCCCN)C(=O)N[C@H](C(N)=O)c1ccccc1 | 99.9%
11 | C#CCCN1C(=O)S/C(=C\c2ccc(C(=O)O)cc2)C1=O | inactive
12 | CC(C)(C)CN1C(=O)S/C(=C\c2ccc(C(=O)O)cc2)C1=O | 13.1%
13 | O=C(O)c1ccc(/C=C2\SC(=O)N(CC34CC5CC(CC(C5)C3)C4)C2=O)cc1 | inactive

system: not listed separately; assay: Inhibition of DENV serotype 2 NS2B-NS3 protease expressed in Escherichia coli BL21 lambda (DE3) cells using Abz-Nle-Lys-Arg-Arg-Ser-3-(NO2)Tyr as substrate preincubated for 15 mins followed by substrate addition measured for 15 mins by FRET assay; design: species or system dengue virus type 2
In short: (§1)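 IC50 by FRET assay at substrate 50 μM; DENV protease at 100 nM, WNV protease at 150 nM. Measured in triplicate.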

Row | SMILES | pIC50
14 | CC(C)N1C(=O)S/C(=C\c2ccc(C(=O)N[C@@H](CCCNC(=N)N)C(=O)N[C@@H](CCCCN)C(=O)N[C@H](C(N)=O)c3ccccc3)cc2)C1=O | 6.33
15 | N=C(N)NCCC[C@H](NC(=O)c1ccc(/C=C2\SC(=O)N(C3CCCCCC3)C2=O)cc1)C(=O)N[C@@H](CCCCN)C(=O)N[C@H](C(N)=O)c1ccccc1 | 6.08
16 | CC(C)CCN1C(=O)S/C(=C\c2ccc(C(=O)N[C@@H](CCCNC(=N)N)C(=O)N[C@@H](CCCCN)C(=O)N[C@H](C(N)=O)c3ccccc3)cc2)C1=O | 6.05
17 | N=C(N)NCCC[C@H](NC(=O)c1ccc(/C=C2\SC(=O)N(C3CCCCC3)C2=O)cc1)C(=O)N[C@@H](CCCCN)C(=O)N[C@H](C(N)=O)c1ccccc1 | 6.10

The next lines start with the values.

Row | pIC50 | SMILES
18 | 6.13 | CCC(CC)N1C(=O)S/C(=C\c2ccc(C(=O)N[C@@H](CCCNC(=N)N)C(=O)N[C@@H](CCCCN)C(=O)N[C@H](C(N)=O)c3ccccc3)cc2)C1=O
19 | 6.04 | CCC(C)N1C(=O)S/C(=C\c2ccc(C(=O)N[C@@H](CCCNC(=N)N)C(=O)N[C@@H](CCCCN)C(=O)N[C@H](C(N)=O)c3ccccc3)cc2)C1=O (some centres not stated)
20 | 6.07 | N=C(N)NCCC[C@H](NC(=O)c1ccc(/C=C2\SC(=O)N(CC3CCCC3)C2=O)cc1)C(=O)N[C@@H](CCCCN)C(=O)N[C@H](C(N)=O)c1ccccc1
21 | 6.19 | CCC(CC)CN1C(=O)S/C(=C\c2ccc(C(=O)N[C@@H](CCCNC(=N)N)C(=O)N[C@@H](CCCCN)C(=O)N[C@H](C(N)=O)c3ccccc3)cc2)C1=O
22 | 5.72 | N=C(N)NCCC[C@H](NC(=O)c1ccc(/C=C2\SC(=O)N(CCC3CCCCC3)C2=O)cc1)C(=O)N[C@@H](CCCCN)C(=O)N[C@H](C(N)=O)c1ccccc1

molecular target: Genome polyprotein (West Nile virus) (UniProt P06935); assay: Inhibition of WNV NS2B-NS3 protease expressed in Escherichia coli BL21 lambda (DE3) cells using Abz-Gly-Leu-Lys-Arg-Gly-Gly-3-(NO2)Tyr as substrate at 50 uM preincubated for 15 mins followed by substrate addition measured for 15 mins by FRET assay relative to control
Sequence (P06935 whole entry): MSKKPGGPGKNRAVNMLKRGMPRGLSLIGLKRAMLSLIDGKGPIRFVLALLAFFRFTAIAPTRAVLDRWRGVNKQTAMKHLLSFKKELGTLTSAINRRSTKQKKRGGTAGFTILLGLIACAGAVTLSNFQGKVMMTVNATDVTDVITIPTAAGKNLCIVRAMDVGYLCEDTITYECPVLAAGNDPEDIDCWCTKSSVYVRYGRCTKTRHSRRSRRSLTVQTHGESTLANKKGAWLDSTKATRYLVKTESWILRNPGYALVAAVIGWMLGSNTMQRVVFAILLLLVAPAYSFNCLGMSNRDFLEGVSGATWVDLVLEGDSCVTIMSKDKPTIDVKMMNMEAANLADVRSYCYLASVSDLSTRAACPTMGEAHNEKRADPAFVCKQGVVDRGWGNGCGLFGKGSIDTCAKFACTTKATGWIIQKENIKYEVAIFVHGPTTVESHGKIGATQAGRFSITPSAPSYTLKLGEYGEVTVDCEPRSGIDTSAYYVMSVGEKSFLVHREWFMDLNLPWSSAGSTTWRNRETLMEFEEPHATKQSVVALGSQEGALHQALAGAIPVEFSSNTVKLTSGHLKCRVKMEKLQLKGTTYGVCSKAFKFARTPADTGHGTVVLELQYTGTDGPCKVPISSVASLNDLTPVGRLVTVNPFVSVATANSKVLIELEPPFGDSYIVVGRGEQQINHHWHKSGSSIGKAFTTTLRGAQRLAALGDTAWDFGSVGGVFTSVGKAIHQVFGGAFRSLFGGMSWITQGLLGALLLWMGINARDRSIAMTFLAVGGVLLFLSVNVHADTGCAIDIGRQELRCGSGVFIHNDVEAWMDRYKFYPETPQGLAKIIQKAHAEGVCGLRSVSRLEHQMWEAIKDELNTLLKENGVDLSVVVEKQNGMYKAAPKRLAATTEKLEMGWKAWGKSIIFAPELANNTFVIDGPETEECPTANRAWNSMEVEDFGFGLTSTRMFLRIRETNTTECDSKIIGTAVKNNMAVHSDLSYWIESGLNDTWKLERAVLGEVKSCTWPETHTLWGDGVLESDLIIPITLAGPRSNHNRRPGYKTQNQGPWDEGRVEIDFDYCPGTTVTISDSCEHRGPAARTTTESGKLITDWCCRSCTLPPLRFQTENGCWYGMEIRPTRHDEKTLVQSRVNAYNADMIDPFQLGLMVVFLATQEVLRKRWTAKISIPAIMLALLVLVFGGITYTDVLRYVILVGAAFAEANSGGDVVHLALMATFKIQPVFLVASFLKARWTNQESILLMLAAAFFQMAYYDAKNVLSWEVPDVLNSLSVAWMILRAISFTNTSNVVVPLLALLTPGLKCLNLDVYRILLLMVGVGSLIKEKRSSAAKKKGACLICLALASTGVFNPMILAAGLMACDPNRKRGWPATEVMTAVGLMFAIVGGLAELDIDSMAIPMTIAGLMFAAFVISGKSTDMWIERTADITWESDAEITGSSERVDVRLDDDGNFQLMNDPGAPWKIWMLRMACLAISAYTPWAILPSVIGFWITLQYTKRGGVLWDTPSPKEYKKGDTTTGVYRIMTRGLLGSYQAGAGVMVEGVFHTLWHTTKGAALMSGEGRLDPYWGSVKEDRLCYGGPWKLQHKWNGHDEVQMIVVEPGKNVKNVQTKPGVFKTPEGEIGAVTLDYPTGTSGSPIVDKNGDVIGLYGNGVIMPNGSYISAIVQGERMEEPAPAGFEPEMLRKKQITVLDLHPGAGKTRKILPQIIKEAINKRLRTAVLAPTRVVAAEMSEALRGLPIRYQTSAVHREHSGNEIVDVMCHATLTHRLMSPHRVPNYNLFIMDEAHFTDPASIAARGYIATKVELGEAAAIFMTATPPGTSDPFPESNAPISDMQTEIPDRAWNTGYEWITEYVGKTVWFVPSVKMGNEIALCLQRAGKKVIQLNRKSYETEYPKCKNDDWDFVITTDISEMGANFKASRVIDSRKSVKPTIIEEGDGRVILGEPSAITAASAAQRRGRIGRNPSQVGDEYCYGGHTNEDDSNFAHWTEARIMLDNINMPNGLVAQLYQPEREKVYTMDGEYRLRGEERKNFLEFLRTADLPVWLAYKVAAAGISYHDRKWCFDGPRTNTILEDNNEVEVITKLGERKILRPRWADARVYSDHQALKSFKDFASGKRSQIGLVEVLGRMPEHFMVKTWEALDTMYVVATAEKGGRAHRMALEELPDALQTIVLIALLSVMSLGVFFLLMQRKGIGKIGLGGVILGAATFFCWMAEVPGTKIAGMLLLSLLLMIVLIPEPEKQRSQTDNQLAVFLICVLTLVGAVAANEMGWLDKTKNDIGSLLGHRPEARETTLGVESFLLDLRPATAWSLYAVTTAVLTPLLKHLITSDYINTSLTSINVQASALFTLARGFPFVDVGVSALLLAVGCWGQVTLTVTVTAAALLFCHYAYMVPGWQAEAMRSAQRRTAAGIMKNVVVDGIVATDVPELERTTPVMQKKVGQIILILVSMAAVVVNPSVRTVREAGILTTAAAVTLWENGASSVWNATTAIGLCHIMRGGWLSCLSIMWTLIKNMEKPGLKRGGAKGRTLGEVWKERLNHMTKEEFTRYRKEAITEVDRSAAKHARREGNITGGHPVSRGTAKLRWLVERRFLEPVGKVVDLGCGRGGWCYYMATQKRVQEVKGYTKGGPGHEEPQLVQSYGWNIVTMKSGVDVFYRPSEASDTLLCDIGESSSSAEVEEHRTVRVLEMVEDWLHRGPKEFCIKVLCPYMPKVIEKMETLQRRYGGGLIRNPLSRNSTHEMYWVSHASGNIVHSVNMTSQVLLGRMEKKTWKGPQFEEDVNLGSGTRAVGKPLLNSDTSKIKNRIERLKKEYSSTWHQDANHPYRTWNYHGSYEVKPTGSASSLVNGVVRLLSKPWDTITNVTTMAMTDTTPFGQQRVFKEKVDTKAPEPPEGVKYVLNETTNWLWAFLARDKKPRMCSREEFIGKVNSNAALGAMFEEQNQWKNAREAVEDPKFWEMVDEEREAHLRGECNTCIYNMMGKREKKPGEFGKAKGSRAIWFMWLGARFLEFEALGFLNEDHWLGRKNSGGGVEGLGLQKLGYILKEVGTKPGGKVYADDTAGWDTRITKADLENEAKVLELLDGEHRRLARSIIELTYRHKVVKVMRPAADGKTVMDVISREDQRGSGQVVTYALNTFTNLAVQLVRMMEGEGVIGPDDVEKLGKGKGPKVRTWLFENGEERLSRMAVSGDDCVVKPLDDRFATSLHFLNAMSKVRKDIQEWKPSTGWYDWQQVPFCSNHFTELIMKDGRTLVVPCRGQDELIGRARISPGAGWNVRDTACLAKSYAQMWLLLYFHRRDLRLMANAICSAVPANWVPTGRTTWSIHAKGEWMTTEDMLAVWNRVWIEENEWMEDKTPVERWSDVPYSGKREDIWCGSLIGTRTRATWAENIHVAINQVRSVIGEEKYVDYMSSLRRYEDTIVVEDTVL

Row | SMILES | inhibition
23 | CC(C)N1C(=O)S/C(=C\c2ccc(C(=O)N[C@@H](CCCNC(=N)N)C(=O)N[C@@H](CCCCN)C(=O)N[C@H](C(N)=O)c3ccccc3)cc2)C1=O | 94.4%
24 | N=C(N)NCCC[C@H](NC(=O)c1ccc(/C=C2\SC(=O)N(C3CCCCCC3)C2=O)cc1)C(=O)N[C@@H](CCCCN)C(=O)N[C@H](C(N)=O)c1ccccc1 | 101%
25 | CC(C)CCN1C(=O)S/C(=C\c2ccc(C(=O)N[C@@H](CCCNC(=N)N)C(=O)N[C@@H](CCCCN)C(=O)N[C@H](C(N)=O)c3ccccc3)cc2)C1=O | 95.4%
26 | N=C(N)NCCC[C@H](NC(=O)c1ccc(/C=C2\SC(=O)N(C3CCCCC3)C2=O)cc1)C(=O)N[C@@H](CCCCN)C(=O)N[C@H](C(N)=O)c1ccccc1 | 98%
27 | C#CCCN1C(=O)S/C(=C\c2ccc(C(=O)O)cc2)C1=O | 20.8%
28 | CC(C)(C)CN1C(=O)S/C(=C\c2ccc(C(=O)O)cc2)C1=O | 41.1%

The remaining lines, values ahead:

Row | inhibition | SMILES
29 | 95% | CCC(CC)N1C(=O)S/C(=C\c2ccc(C(=O)N[C@@H](CCCNC(=N)N)C(=O)N[C@@H](CCCCN)C(=O)N[C@H](C(N)=O)c3ccccc3)cc2)C1=O
30 | 92.8% | CCC(C)N1C(=O)S/C(=C\c2ccc(C(=O)N[C@@H](CCCNC(=N)N)C(=O)N[C@@H](CCCCN)C(=O)N[C@H](C(N)=O)c3ccccc3)cc2)C1=O (some centres not stated)
31 | 34.8% | CC(C)N1C(=O)S/C(=C\c2ccc(C(=O)O)cc2)C1=O
32 | 98.8% | N=C(N)NCCC[C@H](NC(=O)c1ccc(/C=C2\SC(=O)N(CC3CCCC3)C2=O)cc1)C(=O)N[C@@H](CCCCN)C(=O)N[C@H](C(N)=O)c1ccccc1
33 | 99.2% | CCC(CC)CN1C(=O)S/C(=C\c2ccc(C(=O)N[C@@H](CCCNC(=N)N)C(=O)N[C@@H](CCCCN)C(=O)N[C@H](C(N)=O)c3ccccc3)cc2)C1=O
34 | 101% | N=C(N)NCCC[C@H](NC(=O)c1ccc(/C=C2\SC(=O)N(CCC3CCCCC3)C2=O)cc1)C(=O)N[C@@H](CCCCN)C(=O)N[C@H](C(N)=O)c1ccccc1
35 | inactive | O=C(O)c1ccc(/C=C2\SC(=O)N(CC34CC5CC(CC(C5)C3)C4)C2=O)cc1

molecular target: Genome polyprotein (West Nile virus, UniProt P06935); assay: Inhibition of WNV NS2B-NS3 protease expressed in Escherichia coli BL21 lambda (DE3) cells using Abz-Gly-Leu-Lys-Arg-Gly-Gly-3-(NO2)Tyr as substrate preincubated for 15 mins followed by substrate addition measured for 15 mins by FRET assay; in short: as §1
Sequence (P06935 1371-1501 limits assumed): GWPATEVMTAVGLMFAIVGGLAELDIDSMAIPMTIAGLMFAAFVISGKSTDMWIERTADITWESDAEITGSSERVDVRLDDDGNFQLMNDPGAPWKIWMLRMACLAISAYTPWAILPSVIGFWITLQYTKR
Sequence (P06935 1502-2120 limits assumed): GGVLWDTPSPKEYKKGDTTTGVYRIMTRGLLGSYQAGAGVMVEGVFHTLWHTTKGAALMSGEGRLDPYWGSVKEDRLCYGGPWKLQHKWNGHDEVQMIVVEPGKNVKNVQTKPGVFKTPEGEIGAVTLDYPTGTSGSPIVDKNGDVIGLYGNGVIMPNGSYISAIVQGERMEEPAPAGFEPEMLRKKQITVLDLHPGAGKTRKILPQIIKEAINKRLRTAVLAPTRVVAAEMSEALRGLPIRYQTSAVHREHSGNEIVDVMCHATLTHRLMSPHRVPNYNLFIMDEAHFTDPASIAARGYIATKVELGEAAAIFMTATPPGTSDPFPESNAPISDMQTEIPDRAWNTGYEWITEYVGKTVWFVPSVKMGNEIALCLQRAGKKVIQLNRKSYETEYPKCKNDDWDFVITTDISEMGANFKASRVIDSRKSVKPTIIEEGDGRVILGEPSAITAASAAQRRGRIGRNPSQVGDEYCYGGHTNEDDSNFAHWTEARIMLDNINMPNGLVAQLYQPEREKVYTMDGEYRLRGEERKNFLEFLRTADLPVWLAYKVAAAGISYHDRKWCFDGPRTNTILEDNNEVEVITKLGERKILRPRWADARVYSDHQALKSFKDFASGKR

Row | SMILES | pIC50
36 | CC(C)N1C(=O)S/C(=C\c2ccc(C(=O)N[C@@H](CCCNC(=N)N)C(=O)N[C@@H](CCCCN)C(=O)N[C@H](C(N)=O)c3ccccc3)cc2)C1=O | 5.44
37 | N=C(N)NCCC[C@H](NC(=O)c1ccc(/C=C2\SC(=O)N(C3CCCCCC3)C2=O)cc1)C(=O)N[C@@H](CCCCN)C(=O)N[C@H](C(N)=O)c1ccccc1 | 5.68
38 | CC(C)CCN1C(=O)S/C(=C\c2ccc(C(=O)N[C@@H](CCCNC(=N)N)C(=O)N[C@@H](CCCCN)C(=O)N[C@H](C(N)=O)c3ccccc3)cc2)C1=O | 5.75
39 | N=C(N)NCCC[C@H](NC(=O)c1ccc(/C=C2\SC(=O)N(C3CCCCC3)C2=O)cc1)C(=O)N[C@@H](CCCCN)C(=O)N[C@H](C(N)=O)c1ccccc1 | 5.77

Now from value to molecule:

Row | pIC50 | SMILES
40 | 5.95 | CCC(CC)N1C(=O)S/C(=C\c2ccc(C(=O)N[C@@H](CCCNC(=N)N)C(=O)N[C@@H](CCCCN)C(=O)N[C@H](C(N)=O)c3ccccc3)cc2)C1=O
41 | 5.60 | CCC(C)N1C(=O)S/C(=C\c2ccc(C(=O)N[C@@H](CCCNC(=N)N)C(=O)N[C@@H](CCCCN)C(=O)N[C@H](C(N)=O)c3ccccc3)cc2)C1=O (some centres not stated)
42 | 6.00 | N=C(N)NCCC[C@H](NC(=O)c1ccc(/C=C2\SC(=O)N(CC3CCCC3)C2=O)cc1)C(=O)N[C@@H](CCCCN)C(=O)N[C@H](C(N)=O)c1ccccc1
43 | 5.87 | CCC(CC)CN1C(=O)S/C(=C\c2ccc(C(=O)N[C@@H](CCCNC(=N)N)C(=O)N[C@@H](CCCCN)C(=O)N[C@H](C(N)=O)c3ccccc3)cc2)C1=O
44 | 5.95 | N=C(N)NCCC[C@H](NC(=O)c1ccc(/C=C2\SC(=O)N(CCC3CCCCC3)C2=O)cc1)C(=O)N[C@@H](CCCCN)C(=O)N[C@H](C(N)=O)c1ccccc1

molecular target: Prothrombin (Homo sapiens) (UniProt P00734); assay: Inhibition of thrombin (unknown origin) using Boc-Val-Pro-Arg-AMC as substrate at 25 uM preincubated for 15 mins followed by substrate addition measured for 10 mins by FRET assay relative to control

Row | SMILES | inhibition
45 | CC(C)N1C(=O)S/C(=C\c2ccc(C(=O)N[C@@H](CCCNC(=N)N)C(=O)N[C@@H](CCCCN)C(=O)N[C@H](C(N)=O)c3ccccc3)cc2)C1=O | 8.5%
46 | N=C(N)NCCC[C@H](NC(=O)c1ccc(/C=C2\SC(=O)N(C3CCCCCC3)C2=O)cc1)C(=O)N[C@@H](CCCCN)C(=O)N[C@H](C(N)=O)c1ccccc1 | 11.5%
47 | CC(C)CCN1C(=O)S/C(=C\c2ccc(C(=O)N[C@@H](CCCNC(=N)N)C(=O)N[C@@H](CCCCN)C(=O)N[C@H](C(N)=O)c3ccccc3)cc2)C1=O | 7.3%
48 | N=C(N)NCCC[C@H](NC(=O)c1ccc(/C=C2\SC(=O)N(C3CCCCC3)C2=O)cc1)C(=O)N[C@@H](CCCCN)C(=O)N[C@H](C(N)=O)c1ccccc1 | 9.5%

Next, values leading:

Row | inhibition | SMILES
49 | 8% | CCC(CC)N1C(=O)S/C(=C\c2ccc(C(=O)N[C@@H](CCCNC(=N)N)C(=O)N[C@@H](CCCCN)C(=O)N[C@H](C(N)=O)c3ccccc3)cc2)C1=O
50 | 38.9% | CCC(C)N1C(=O)S/C(=C\c2ccc(C(=O)N[C@@H](CCCNC(=N)N)C(=O)N[C@@H](CCCCN)C(=O)N[C@H](C(N)=O)c3ccccc3)cc2)C1=O (some centres not stated)
51 | 10.1% | N=C(N)NCCC[C@H](NC(=O)c1ccc(/C=C2\SC(=O)N(CC3CCCC3)C2=O)cc1)C(=O)N[C@@H](CCCCN)C(=O)N[C@H](C(N)=O)c1ccccc1
52 | 8.7% | CCC(CC)CN1C(=O)S/C(=C\c2ccc(C(=O)N[C@@H](CCCNC(=N)N)C(=O)N[C@@H](CCCCN)C(=O)N[C@H](C(N)=O)c3ccccc3)cc2)C1=O
53 | 7.3% | N=C(N)NCCC[C@H](NC(=O)c1ccc(/C=C2\SC(=O)N(CCC3CCCCC3)C2=O)cc1)C(=O)N[C@@H](CCCCN)C(=O)N[C@H](C(N)=O)c1ccccc1

system: dengue virus type 2; assay: Inhibition of DENV serotype 2 NS2B-NS3 protease expressed in Escherichia coli BL21 lambda (DE3) cells by HPLC-based assay

Row | SMILES | inhibition
54 | CC(C)N1C(=O)S/C(=C\c2ccc(C(=O)O)cc2)C1=O | inactive
55 | C#CCCN1C(=O)S/C(=C\c2ccc(C(=O)O)cc2)C1=O | inactive
56 | CC(C)(C)CN1C(=O)S/C(=C\c2ccc(C(=O)O)cc2)C1=O | inactive
57 | O=C(O)c1ccc(/C=C2\SC(=O)N(CC34CC5CC(CC(C5)C3)C4)C2=O)cc1 | inactive
